ChEMBL document CHEMBL3351397, “Synthesis and bioactivity of novel amino-pyrazolopyridines” (Eur J Med Chem, 2014)
Activity calls are given as the source filed them. The calls are words filed in the database; no cut-off is given here.

Assays:
[1] = target: T1, Nuclear factor NF-kappa-B complex (Homo sapiens) (UniProt Q00653+P19838+Q04206); experiment: Inhibition of TNFalpha-induced NF-kB transactivation in human K562 cells after 8 hrs by luciferase reporter gene assay
[2] = system: K562; experiment: Cytotoxicity against human K562 cells at 40 uM assessed as reduction in cell viability after 72 hrs by CellTiter-Glo luminescent assay relative to control; format: functional
Method in brief: (§1)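 K562 cells in RPMI/10% FCS at 37 °C, 5% CO2 were exposed to a single 40 µM concentration for 24 or 72 h. Metabolic activity was normalized to untreated control as % viable cells, mean ± SD of three determinations. Etoposide served as positive control.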

[3] = system: K562; experiment: Induction of apoptosis in human K562 cells assessed as induction of caspase 3/7 activity at 40 uM after 8 to 48 hrs by luminescent assay relative to untreated control in presence of 50 uM z-VAD; format: functional, cell-based
Method in brief: (§2)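 Caspase-Glo 3/7 readout at 3 × 10⁵ cells/mL. Cells were pretreated 1 h with the pan-caspase inhibitor Z-VAD(OMe)-FMK, then exposed to compounds at 40 µM for 8, 24 and 48 h. Culture was mixed 1:1 with reagent for 1 h at room temperature; luminescence is expressed as fold change over untreated cells.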

[4] = system: Jurkat; experiment: Induction of apoptosis in human Jurkat cells assessed as induction of caspase 3/7 activity at 40 uM after 8 hrs by luminescent assay relative to untreated control; format: functional
Method in brief: (§3)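 Cells at 3 × 10⁵/mL were treated with test compounds at 40 µM for 8, 24 or 48 h. Culture was then mixed 1:1 with Caspase-Glo 3/7 reagent and incubated 1 h at room temperature; the reagent lyses cells, caspase cleaves the substrate and luciferase gives luminescence. Results are fold change versus untreated cells.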

[5] = system: U-937; experiment: Induction of apoptosis in human U937 cells assessed as induction of caspase 3/7 activity at 40 uM after 8 to 48 hrs by luminescent assay relative to untreated control in presence of 50 uM z-VAD; format: functional, cell-based
Method in brief: as §2

[6] = system: U-937; experiment: Induction of apoptosis in human U937 cells assessed as induction of caspase 3/7 activity at 40 uM after 48 hrs by luminescent assay relative to untreated control; format: functional
Method in brief: as §3

[7] = system: K562; experiment: Induction of apoptosis in human K562 cells assessed as induction of caspase 3/7 activity at 40 uM after 8 hrs by luminescent assay relative to untreated control; format: functional
Method in brief: as §3

[8] = system: K562; experiment: Induction of apoptosis in human K562 cells at 40 uM after 72 hrs using Hoechst 33342 by fluorescence microscopy; format: functional, cell-based
Method in brief: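 K562 cells were treated 72 h at 40 µM, then stained with Hoechst 33342 for 15 min at 37 °C. Nuclear morphology, scored as condensed nuclei, was examined by fluorescence microscopy. Etoposide served as positive control.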

[9] = system: K562; experiment: Induction of apoptosis in human K562 cells assessed as induction of caspase 3/7 activity at 40 uM after 24 hrs by luminescent assay relative to untreated control; format: functional
Method in brief: as §3

[10] = system: Jurkat; experiment: Induction of apoptosis in human Jurkat cells assessed as induction of caspase 3/7 activity at 40 uM after 24 hrs by luminescent assay relative to untreated control; format: functional
Method in brief: as §3

[11] = system: Jurkat; experiment: Induction of apoptosis in human Jurkat cells assessed as induction of caspase 3/7 activity at 40 uM after 8 to 48 hrs by luminescent assay relative to untreated control in presence of 50 uM z-VAD; format: functional, cell-based
Method in brief: as §2

[12] = system: K562; experiment: Induction of apoptosis in human K562 cells assessed as induction of caspase 3/7 activity at 40 uM after 48 hrs by luminescent assay relative to untreated control; format: functional
Method in brief: as §3

[13] = system: U-937; experiment: Induction of apoptosis in human U937 cells assessed as induction of caspase 3/7 activity at 40 uM after 8 hrs by luminescent assay relative to untreated control; format: functional
Method in brief: as §3

[14] = system: PBMC; experiment: Cytotoxicity against human PBMCs after 24 to 72 hrs by CellTiter-Glo luminescent cell viability assay; format: cell-based; conditions: for Activity: human, pbmc
Method in brief: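 PBMCs from healthy donors were isolated by Ficoll centrifugation (400 g, 20 min) of blood diluted 1:1 in RPMI, then washed 2–3 times. Cells rested 24 h at 37 °C, 5% CO2 before dosing. They were then treated as for K562: 40 µM screen and dose-response at 24 and 72 h, % viable versus control, mean ± SD of three determinations.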

[15] = system: U-937; experiment: Induction of apoptosis in human U937 cells assessed as induction of caspase 3/7 activity at 40 uM after 24 hrs by luminescent assay relative to untreated control; format: functional
Method in brief: as §3

[16] = target: T1, Nuclear factor NF-kappa-B complex (Homo sapiens); experiment: Inhibition of TNFalpha-induced NF-kB transactivation in human K562 cells at 40 uM after 8 hrs by luciferase reporter gene assay
[17] = system: Jurkat; experiment: Induction of apoptosis in human Jurkat cells assessed as induction of caspase 3/7 activity at 40 uM after 48 hrs by luminescent assay relative to untreated control; format: functional
Method in brief: as §3

[18] = system: K562; experiment: Cytotoxicity against human K562 cells after 24 to 72 hrs by CellTiter-Glo luminescent cell viability assay; format: functional, cell-based
Method in brief: (§4)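 K562 cells were grown in RPMI with 10% FCS and 1% antibiotic-antimycotic at 37 °C, 5% CO2. Cells were exposed to a range of concentrations for 24 and 72 h and metabolic activity was read. Data were normalized to untreated control as % viable cells, mean ± SD of three determinations, with IC50 derived from dose-response curves.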

[19] = system: K562; experiment: Cytotoxicity against human K562 cells after 72 hrs by CellTiter-Glo luminescent cell viability assay; format: functional, cell-based; conditions: K562, 72 h
Method in brief: as §4

[20] = system: K562; experiment: Cytotoxicity against human K562 cells assessed as reduction in cell viability at 40 uM after 24 hrs by CellTiter-Glo luminescent assay; format: functional
Method in brief: as §1

[21] = target: T1, Nuclear factor NF-kappa-B complex (Homo sapiens); experiment: Inhibition of TNFalpha-induced NF-kB pathway in human K562 cells after 8 hrs by luciferase reporter gene assay; format: cell-based
Method in brief: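 K562 cells were electroporated with an NF-κB-RE firefly luciferase reporter (5 µg) plus phRG-TK Renilla plasmid, then recovered 24 h in RPMI/10% FCS. Cells were resuspended at 1 × 10⁶/mL in RPMI/0.1% FCS, pretreated 2 h, then stimulated with TNFα 20 ng/mL for 6 h (8 h total). Dual-Glo firefly/Renilla ratio read at 22 °C; three independent experiments.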

[22] = target: T1, Nuclear factor NF-kappa-B complex (Homo sapiens); experiment: Inhibition of TNFalpha-induced NF-kB pathway in human K562 cells assessed as inhibition of IL-8 release preincubated for 2 hrs before TNFalpha addition measured after 24 hrs by sandwich ELISA; format: cell-based
Method in brief: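 K562 cells were pretreated 2 h with compound, then activated with TNFα 20 ng/mL for 22 h (24 h total). Supernatant IL-8 was quantified by sandwich ELISA: pre-coated anti-IL-8 wells for 2 h at room temperature, peroxidase-conjugated polyclonal anti-IL-8 for 60 min, then H2O2/TMB colorimetric development. Mean ± SD of three determinations.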

[23] = system: K562; experiment: Cytotoxicity against human K562 cells assessed as reduction in cell viability at 8.2 uM after 24 hrs by CellTiter-Glo luminescent assay; format: functional, cell-based

T1 sequence (P19838 whole entry, looked up): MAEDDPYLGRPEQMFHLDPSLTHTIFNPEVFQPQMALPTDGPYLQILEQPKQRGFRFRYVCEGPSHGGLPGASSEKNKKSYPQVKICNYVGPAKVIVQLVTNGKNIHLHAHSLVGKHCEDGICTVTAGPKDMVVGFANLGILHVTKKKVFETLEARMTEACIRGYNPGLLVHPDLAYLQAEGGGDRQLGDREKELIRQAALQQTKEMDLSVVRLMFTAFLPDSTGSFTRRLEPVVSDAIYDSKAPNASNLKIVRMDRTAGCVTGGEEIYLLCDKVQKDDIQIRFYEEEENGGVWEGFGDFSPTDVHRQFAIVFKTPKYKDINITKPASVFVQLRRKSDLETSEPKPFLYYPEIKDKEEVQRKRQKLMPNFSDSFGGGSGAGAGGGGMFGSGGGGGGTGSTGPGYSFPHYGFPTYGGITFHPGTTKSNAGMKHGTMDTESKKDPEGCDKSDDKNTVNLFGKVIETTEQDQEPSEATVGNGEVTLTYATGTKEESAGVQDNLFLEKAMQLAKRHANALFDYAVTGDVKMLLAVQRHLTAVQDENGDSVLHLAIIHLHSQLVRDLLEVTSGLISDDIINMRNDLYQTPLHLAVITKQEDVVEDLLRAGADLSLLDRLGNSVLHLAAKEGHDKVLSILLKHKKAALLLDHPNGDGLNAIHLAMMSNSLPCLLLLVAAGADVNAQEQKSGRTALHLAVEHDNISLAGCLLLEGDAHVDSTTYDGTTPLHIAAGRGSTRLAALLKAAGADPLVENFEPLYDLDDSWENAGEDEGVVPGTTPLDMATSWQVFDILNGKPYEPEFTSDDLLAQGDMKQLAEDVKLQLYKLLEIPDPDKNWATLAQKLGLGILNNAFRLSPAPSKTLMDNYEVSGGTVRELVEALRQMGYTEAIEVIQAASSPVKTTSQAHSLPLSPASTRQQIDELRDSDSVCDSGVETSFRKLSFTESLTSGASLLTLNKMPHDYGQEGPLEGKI
T1 sequence (Q00653 whole entry, looked up): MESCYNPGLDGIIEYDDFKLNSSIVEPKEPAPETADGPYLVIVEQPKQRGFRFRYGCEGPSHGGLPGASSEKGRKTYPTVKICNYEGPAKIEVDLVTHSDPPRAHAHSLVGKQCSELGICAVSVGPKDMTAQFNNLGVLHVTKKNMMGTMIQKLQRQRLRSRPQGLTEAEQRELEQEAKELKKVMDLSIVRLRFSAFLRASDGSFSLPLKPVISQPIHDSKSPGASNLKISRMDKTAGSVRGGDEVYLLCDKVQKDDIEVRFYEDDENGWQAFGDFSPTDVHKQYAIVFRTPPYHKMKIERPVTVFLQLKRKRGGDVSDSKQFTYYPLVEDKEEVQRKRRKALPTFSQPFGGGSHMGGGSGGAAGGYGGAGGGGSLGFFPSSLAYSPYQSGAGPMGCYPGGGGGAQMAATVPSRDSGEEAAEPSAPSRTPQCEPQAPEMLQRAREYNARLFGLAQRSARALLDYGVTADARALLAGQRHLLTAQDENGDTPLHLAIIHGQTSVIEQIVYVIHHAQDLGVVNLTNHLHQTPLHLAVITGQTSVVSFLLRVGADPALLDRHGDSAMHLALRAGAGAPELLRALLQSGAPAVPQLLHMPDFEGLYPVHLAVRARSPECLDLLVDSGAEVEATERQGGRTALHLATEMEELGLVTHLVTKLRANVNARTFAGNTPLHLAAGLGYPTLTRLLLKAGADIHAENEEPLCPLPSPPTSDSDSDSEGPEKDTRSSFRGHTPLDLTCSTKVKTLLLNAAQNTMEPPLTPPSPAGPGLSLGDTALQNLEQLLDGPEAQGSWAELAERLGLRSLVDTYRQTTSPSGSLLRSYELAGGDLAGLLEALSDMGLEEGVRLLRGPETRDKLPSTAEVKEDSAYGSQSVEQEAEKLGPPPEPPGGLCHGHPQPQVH
T1 sequence (Q04206 whole entry, looked up): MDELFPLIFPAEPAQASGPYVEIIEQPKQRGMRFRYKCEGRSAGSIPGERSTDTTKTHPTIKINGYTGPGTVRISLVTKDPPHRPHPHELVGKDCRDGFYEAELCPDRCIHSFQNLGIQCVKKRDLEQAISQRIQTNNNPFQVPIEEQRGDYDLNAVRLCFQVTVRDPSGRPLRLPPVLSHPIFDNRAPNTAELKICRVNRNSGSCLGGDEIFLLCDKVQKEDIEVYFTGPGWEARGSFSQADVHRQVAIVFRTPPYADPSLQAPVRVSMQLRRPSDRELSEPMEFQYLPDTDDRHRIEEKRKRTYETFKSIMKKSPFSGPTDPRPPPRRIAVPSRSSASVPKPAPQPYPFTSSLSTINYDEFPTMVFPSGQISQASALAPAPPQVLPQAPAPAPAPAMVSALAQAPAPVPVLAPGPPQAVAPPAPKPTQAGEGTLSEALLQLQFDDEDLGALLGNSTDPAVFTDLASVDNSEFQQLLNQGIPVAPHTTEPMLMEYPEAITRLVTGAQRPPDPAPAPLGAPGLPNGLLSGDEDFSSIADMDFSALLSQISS

Row | inhibition [1] | inhibition [16] | SMILES | Activity [2] | Activity [3] | Activity [4] | Activity [5] | Activity [6] | Fold change [7] | Activity [8] | Activity [9] | Activity [10] | Activity [11] | Activity [12] | Fold change [13] | Activity [14] | Activity [15] | Fold change [17] | IC50 [18] | other results
1 | Dose-dependent effect | Active | Nc1n[nH]c2ncc3c(c12)-c1ccccc1CC3 | >50% | inactive | 2.86% | inactive | 1.74% | 1.37 | Active | 2.5 | 2.73% | inactive | 2.23% | 11.7 | Non-toxic | 5.84% | 2.05 | 27.6 µM | –
2 | Dose-dependent effect | Active | Cc1cnc2[nH]nc(N)c2c1-c1ccccc1 | >50% | inactive | 1.27% | inactive | 4.35% | 1.26 | Active | 3.62 | 1.31% | inactive | 2.9% | 1.73 | Non-toxic | 5.87% | 1.44 | 35 µM | IC50 [19]: 35 µM; Activity [20]: <50%; inhibition [21]: Active
3 | Dose-dependent effect | Active | CC1Cc2cnc3[nH]nc(N)c3c2-c2ccccc21 (stereo not given) | >50% | inactive | 8.89% | inactive | 1.48% | 1.44 | Active | 2.04 | 5.38% | inactive | 1.55% | 16.5 | – | 6.27% | 2.11 | 36.5 µM | IC50 ([14]; Homo sapiens, PBMC): 36.6 µM; inhibition [22]: Dose-dependent effect; Activity [23]: inactive; Activity [18]: Dose-dependent effect
